Results published in ChEMBL document CHEMBL1124147 (J Med Chem, 1988).

Assays:
[1] = target: T1, Muscarinic acetylcholine receptor M2 (Rattus norvegicus, UniProt P10980); test: Inhibition of [3H]quinuclidinyl benzilate binding to Muscarinic acetylcholine receptor M2 of rat heart
T1 sequence (P10980 whole entry): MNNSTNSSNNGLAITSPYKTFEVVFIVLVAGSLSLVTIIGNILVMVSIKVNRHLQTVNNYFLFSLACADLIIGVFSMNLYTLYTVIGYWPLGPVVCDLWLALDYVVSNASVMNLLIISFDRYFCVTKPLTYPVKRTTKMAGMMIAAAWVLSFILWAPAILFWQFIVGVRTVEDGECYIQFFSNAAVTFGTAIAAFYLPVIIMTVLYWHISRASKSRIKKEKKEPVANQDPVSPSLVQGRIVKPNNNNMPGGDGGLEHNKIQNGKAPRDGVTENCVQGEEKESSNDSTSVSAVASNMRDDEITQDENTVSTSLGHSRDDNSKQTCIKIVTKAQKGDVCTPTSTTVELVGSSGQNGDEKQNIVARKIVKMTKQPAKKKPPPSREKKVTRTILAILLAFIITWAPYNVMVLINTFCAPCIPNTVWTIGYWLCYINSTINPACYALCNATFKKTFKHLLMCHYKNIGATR

[2] = target: T2, Muscarinic acetylcholine receptor M1 (Rattus norvegicus, UniProt P08482); test: Inhibition of [3H]pirenzepine binding to rat brain membrane Muscarinic acetylcholine receptor M1
T2 sequence (P08482 whole entry): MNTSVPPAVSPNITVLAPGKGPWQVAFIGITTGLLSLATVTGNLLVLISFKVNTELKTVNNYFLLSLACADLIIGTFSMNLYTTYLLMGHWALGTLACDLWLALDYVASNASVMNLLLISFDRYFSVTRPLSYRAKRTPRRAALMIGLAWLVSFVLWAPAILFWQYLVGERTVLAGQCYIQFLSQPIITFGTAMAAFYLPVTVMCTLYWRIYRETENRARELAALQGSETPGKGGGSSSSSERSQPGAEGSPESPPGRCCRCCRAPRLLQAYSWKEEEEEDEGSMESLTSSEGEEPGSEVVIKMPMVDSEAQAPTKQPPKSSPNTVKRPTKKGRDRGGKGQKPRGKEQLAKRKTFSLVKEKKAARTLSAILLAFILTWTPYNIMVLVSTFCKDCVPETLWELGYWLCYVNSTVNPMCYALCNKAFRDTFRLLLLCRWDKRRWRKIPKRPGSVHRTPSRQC

Cavia porcellus [3] = organism: Cavia porcellus; test: Compound was tested for the antagonistic activity on guinea pig ileum; format: functional
Method in brief: (§1)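 Isolated ileum preparation, with the agonist EC50 and the antagonist IC50 read from dose-response curves.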

[4] = (§2) Muscarinic agonist index (Ki in [3H]QNB / Ki in [3H]-OXO-M) was determined; format: functional
[5] = target: Muscarinic acetylcholine receptor; test: Inhibition of [3H]oxotremorine-M binding to rat brain membrane Muscarinic acetylcholine receptor
[6] = M-1 selectivity expressed as M-2/M-1 index (Ki in [3H]-QNB / Ki in [3H]PZ) was determined
Method in brief: (§3)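 Ratio of Ki from [3H]QNB binding in rat heart to Ki from [3H]PZ binding in rat brain membranes. Ki = IC50/(1+[L]/Kd) in both. Heart assay: tissue homogenized with an ultraturrax, 4 mg tissue per assay, QNB Kd 9.1 ± 0.7 pM.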

Cavia porcellus [7] = organism: Cavia porcellus; test: Effective concentration of compound for the agonistic activity on guinea pig ileum; format: functional; method in brief: as §1
[8] = target: T1, Muscarinic acetylcholine receptor M2; test: Inhibition of [3H]quinuclidinyl benzilate binding to Muscarinic acetylcholine receptor M2 in rat brain membrane; format: cell membranes
[9] = as §2
Cavia porcellus [10] = organism: Cavia porcellus; test: Compound was tested for the agonistic activity on guinea pig ileum; format: functional; method in brief: as §1
[11] = M-1 selectivity expressed as M-2/M-1 index (Ki in [3H]QNB / Ki in [3H]-PZ) was determined; format: functional; method in brief: as §3
[12] = target: T1, Muscarinic acetylcholine receptor M2; test: Compound was tested for the inhibition of [3H]quinuclidinyl benzilate binding to Muscarinic acetylcholine receptor M2 in rat brain membrane; format: cell membranes

Row | SMILES | IC50 [1] [µM] | IC50 [2] [µM] | IC50 (Cavia porcellus [3]) [µM] | M-agonist index [4] | IC50 [5] [µM] | Ratio [6] | EC50 (Cavia porcellus [7]) [µM] | IC50 [8] [µM] | M-agonist index [9] | EC50 (Cavia porcellus [10]) [µM] | Ratio [11] | IC50 [12] [µM]
1 | COc1noc2c1C[N+](C)(C)CC2.[I-] | 9.5 | 2.8 | > 3 | 279 | 0.043 | 0.42 | 8.2 | 74 |  |  |  | 
2 | COc1noc2c1CN(C)CC2 | 16 | 6.4 | > 0.2 |  | 0.028 |  |  | 38 | 220 | 0.83 | 0.31 | 
3 | COc1noc2c1C[S+](C)CC2.[I-] (configuration not stated) | 1.6 | 4.1 | > 0.4 | 307 | 0.019 | 0.05 | 0.84 | 36 |  |  |  | 
4 | CCOc1noc2c1C[S+](C)CC2.[I-] (configuration not stated) | 4.9 | 0.53 | 15 | 3.3 | 0.23 | 1.2 | > 50 |  |  |  |  | 4.6
5 | COC(=O)C1=CCCN(C)C1 [ARECOLINE] |  |  | > 1 |  |  |  | 0.15 |  |  |  |  | 
6 | C#CCOc1noc2c1C[S+](C)CC2.[I-] (configuration not stated) | 0.44 | 0.25 | > 0.2 | 128 | 0.0033 | 0.22 | 0.56 | 2.6 |  |  |  | 
7 | CCOC(=O)C1=CCC[S+](C)C1.[Cl-] (configuration not stated) | 3.9 | 0.4 |  | 387 | 0.0092 | 1.2 |  | 22 |  |  |  | 
8 | Cn1oc2c(c1=O)C[S+](C)CC2.[I-] (configuration not stated) | 10 | 30 | > 6 | 81 | 0.22 | 0.04 | 9.3 | 110 |  |  |  | 
9 | Cn1oc2c(c1=O)CSCC2 | > 1000 | > 1000 | > 50 |  | > 1000 |  | > 50 | > 1000 |  |  |  | 
10 | COC(=O)C1=CCC[S+](C)C1.[I-] (configuration not stated) [SULFOARECOLINE IODIDE] | 2.5 | 2.6 |  | 3930 | 0.0014 | 0.12 |  | 34 |  |  |  | 
11 | COc1noc2c1CSCC2 | > 1000 | > 1000 | > 50 |  | > 1000 |  | > 50 | > 1000 |  |  |  | 
12 | CC(C)Oc1noc2c1C[S+](C)CC2.[I-] (configuration not stated) | 1.8 | 0.43 | > 3 | 20 | 0.039 | 0.53 | 6.2 | 4.8 |  |  |  | 
